Published values gathered from unrelated publications.
Lines come from different studies, so protocols differ.

SMILES | target or system | test | system | setting | endpoint | value
CC1CCN(CCCN2/C(=C/c3cc[n+](C)c4ccccc34)Sc3ccccc32)CC1.[I-] | Enterobacter cloacae | microbial growth, broth dilution | ATCCBAA1143 |  | MIC | > 64 µg/mL
Nc1cc(Br)c(Br)cc1N | ME-180 | cell growth or viability |  | 72 h | IC50 | 75 µM
CN1C[C@H](C(=O)N[C@]2(C)O[C@@]3(O)[C@@H]4CCCN4C(=O)[C@H](Cc4ccccc4)N3C2=O)C=C2c3cccc4[nH]cc(c34)C[C@H]21 | NCI-H1299 | cell growth or viability, MTT |  | 72 h | EC50 | ~25 µM
Nc1cc(Cl)c(Cl)cc1N | ME-180 | cell growth or viability |  | 72 h | IC50 | 100 µM
COc1cccc(Oc2ccccc2NC(=O)CNC(=O)c2cccc3ccccc23)c1 | HL-60 | cell growth or viability |  | 48 h | GI50 | 0.0813 µM
CN[C@H](CC(C)C)C(=O)N[C@H]1C(=O)N[C@@H](CC(N)=O)C(=O)N[C@H]2C(=O)N[C@H]3C(=O)N[C@H](C(=O)N[C@H](C(=O)O)c4cc(O)cc(O)c4-c4cc3ccc4O)[C@H](O)c3ccc(c(Cl)c3)Oc3cc2cc(c3O[C@@H]2O[C@H](CO)[C@@H](O)[C@H](O)[C@H]2O[C@H]2C[C@](C)(N)[C@H](O)[C@H](C)O2)Oc2ccc(cc2Cl)[C@H]1O | Enterobacter cloacae | microbial growth, broth dilution | ATCCBAA1143 |  | MIC | > 64 µg/mL
CO[C@H]1/C=C/O[C@@]2(C)Oc3c(C)c(O)c4c(O)c(c(/C=N/N5CCN(C)CC5)c(O)c4c3C2=O)NC(=O)/C(C)=C\C=C\[C@H](C)[C@H](O)[C@@H](C)[C@@H](O)[C@@H](C)[C@H](OC(C)=O)[C@@H]1C | Vero | cell growth or viability |  | 18 h | IC50 | 120 µg/mL
CCCCCOc1ccc(-c2cc(-c3ccc(C(=O)N[C@H]4C[C@@H](O)[C@@H](O)NC(=O)[C@@H]5[C@@H](O)[C@@H](C)CN5C(=O)[C@H]([C@H](O)CC(N)=O)NC(=O)[C@H]([C@H](O)[C@@H](O)c5ccc(O)c(OS(=O)(=O)O)c5)NC(=O)[C@@H]5C[C@@H](O)CN5C(=O)[C@H]([C@@H](C)O)NC4=O)cc3)no2)cc1 | Candida dubliniensis | biofilm formation |  | 16 µg/mL | inhibition | 42%
